Compound activity as filed in PubChem BioAssay.
Hits are enriched below; roughly 2.7% of the tested compounds scored in any of these assays.
Wee1 stabilizer = Wee1 degradation inhibitors, primary screen, cell-based, HeLa, Wee1K328M-luciferase, luminescence. AID 1321, 2008. reporter increase, % at 5 µM. HeLa Luc-Wee1K328M stability; 100% = proteasome inhibitor MG132 effect. Wee1-like protein kinase (Homo sapiens), P30291. actives 1.2% (n = 220,000);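 active means activation above the mean of all tested compounds plus 3 SD, set per screening run, cut at about 8.8% in these data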;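 further: cells exposed to compound for 20 h before luminescence read; 0% = DMSO alone and 100% = MG132 at 30 µM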
Target sequence (P30291 whole entry K328M): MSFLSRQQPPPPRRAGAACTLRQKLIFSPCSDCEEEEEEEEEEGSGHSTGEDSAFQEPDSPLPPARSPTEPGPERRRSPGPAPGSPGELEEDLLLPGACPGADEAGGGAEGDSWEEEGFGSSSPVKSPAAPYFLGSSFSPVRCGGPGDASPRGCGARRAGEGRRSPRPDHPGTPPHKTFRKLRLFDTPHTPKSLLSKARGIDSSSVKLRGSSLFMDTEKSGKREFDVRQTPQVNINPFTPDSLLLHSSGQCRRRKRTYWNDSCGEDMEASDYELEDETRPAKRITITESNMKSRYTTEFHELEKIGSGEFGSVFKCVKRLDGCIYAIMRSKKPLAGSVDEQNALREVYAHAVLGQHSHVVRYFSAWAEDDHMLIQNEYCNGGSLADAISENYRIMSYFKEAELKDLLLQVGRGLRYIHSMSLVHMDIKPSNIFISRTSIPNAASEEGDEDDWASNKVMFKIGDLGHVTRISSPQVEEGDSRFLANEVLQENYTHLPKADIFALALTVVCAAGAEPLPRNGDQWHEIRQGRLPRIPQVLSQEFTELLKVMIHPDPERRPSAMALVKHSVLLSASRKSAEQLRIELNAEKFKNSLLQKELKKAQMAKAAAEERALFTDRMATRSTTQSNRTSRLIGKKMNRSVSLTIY
Hck-Nef inh = inhibitors of Nef-activated human Hck kinase, primary screen, biochemical, Z-Lyte FRET, 384-well, Hck-YEEI | Tyrosine-protein kinase HCK (Homo sapiens), P08631 | Recombinant Hck-YEEI plus Nef, Z-Lyte FRET kinase assay | inhibition, % at 20 µM | actives 0.68% (n = 220,000) | AID 463187, 2010;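 active means Hck-Nef kinase inhibition above about 50%, limit read from the data; inactive means inhibition below that limit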;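 further: 0% = DMSO with Hck plus Nef and 100% = Hck alone without Nef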
TbHK1 inh = Trypanosoma brucei hexokinase 1 inhibitors, primary screen, biochemical, G6PDH-coupled NADH absorbance, MLSCN library; AID 1430, 2008; recombinant TbHK1, G6PDH-coupled NADH A340; inhibition, % at 10 µM; hexokinase 1 [Trypanosoma brucei]; actives 0.11% (n = 220,000);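 active means inhibition of 50% or more in the single-dose primary screen; inactive means inhibition below 50%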
14-3-3 Bad inh = inhibitors of 14-3-3 zeta/Bad binding, primary screen, biochemical, TR-FRET, bovine 14-3-3 zeta; 14-3-3 protein zeta/delta (Bos taurus), P63103; TR-FRET 14-3-3zeta/Dy647-pBad peptide displacement, 1 h; inhibition, % at 21.7 µM; actives 0.71% (n = 220,000);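 active means inhibition above about 70%, limit read from the data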;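 further: 0% = full 14-3-3 plus peptide FRET controls and 100% = background without 14-3-3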
Mdm2 ligase inh = MDM2-luciferase reporter signal enhancers, primary screen, MDM2 E3 ligase inhibitor project, cell-based, luminescence, 1536-well; E3 ubiquitin-protein ligase Mdm2 (Homo sapiens), Q00987; cell-based MDM2 ubiquitination luciferase reporter, 2 h; 0 = plate control, 100 = twice control, blank-subtracted; signal enhancement, % at 5 µM; actives 0.11% (n = 210,000);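 active means signal enhancement of 30% or more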;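 further: luminescence tracks abundance of the self-degrading MDM2-luciferase fusion protein; higher signal means inhibition of MDM2 E3 ligase activity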
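Material: stable MDM2–luciferase fusion reporter cells / Quantity: 2000 cells/well / Dosing: single 5 µM compound dose, 0.2% final DMSO / Buffer or medium: DMEM / Schedule: 4 h cell settling then 2 h compound exposure, 37 °C / Detection: luminescence with SteadyLite reagent, 15 min at room temperature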
* = called active by the depositor; nt = not tested or not shown; [ ] = another dose, or the depositor's remark.

SMILES | Wee1 stabilizer | Hck-Nef inh | TbHK1 inh | 14-3-3 Bad inh | Mdm2 ligase inh
Oc1ccc(/C=N/Nc2nccnc2Cl)cc1 | 1 | -2 | -46 | 1 | -33
COC(=O)c1c(NS(=O)(=O)c2ccccc2)csc1C | -1 | 15 | 0 | -5 | -10
Cc1nnc(SCC(=O)NCc2ccc3c(c2)OCO3)s1 | 9.5* | 3 | -3 | -2 | 3
CC1(C)C2CCC(C2)C1(C)NC(=O)CN1CCOCC1 (stereo not given) | -1 | 3 | 8 | 74* | -3
CCN1CCCC1CNCc1cccc(OC)c1OCc1ccc(F)cc1 (stereo not given) | 4 | 2 | 6 | 77* | -11
Cc1cc(=O)oc2c(N)c(O)ccc12 | 1 | 0 | -28 | 1 | -18
CCNc1ccc(Br)cc(C(=O)/C=C/c2c(Cl)cccc2Cl)c1=O | 2 | 3 | -3 | 83*[fluorescence artefact?] | -1
COc1cccc(C2C(C(=O)Nc3nc4ccccc4s3)=C(C)NC3=C2C(=O)CC(C)(C)C3)c1OC (stereo not given) | -3 | 57* | -12 | 1 | 10
O=C(Nc1nnc(C23CC4CC(CC(C4)C2)C3)s1)c1ccco1 | 9.4* | 9 | 8 | -8 | -15
CCCC1/C(=N/O)CC(c2ccccc2)NC1c1ccccc1 (stereo not given) | 9.1* | 11 | -11 | -10 | -9
CCN1CC(CN(C)Cc2nc(-c3ccc(OC)c4ccccc34)oc2C)CC1=O (stereo not given) | 8 | 24 | -25 | -6 | -4
CC1CCCN(C(=O)CCCn2c(=S)[nH]c3ccccc3c2=O)C1 (stereo not given) | 9.7* | 1 | -2 | -1 | 14
CCN1CCN(CCNC(=O)c2ccc(/C=C3/Sc4ccccc4N(Cc4ccccc4C)C3=O)cc2)CC1 | -4 | -6 | -16 | 70* | -13
CC1(C(=O)N2CC3(CC(c4cccc(NC(=O)CC(c5ccccc5)c5ccccc5)c4)=NO3)C[C@@H]2C(N)=O)CC1 (stereo not given in full) | nt | 17 | -16 | -3 | -12
CCc1ccc(NC(=O)CSCc2ccc(C(=O)O)cc2)cc1 | -1 | 8 | 1 | 3 | nt
COC(=O)c1ccc(COc2ccccc2/C=C(\C#N)C(=O)Nc2ccc(C)cc2)cc1 | 0 | 10 | -15 | 7 | -12
COC(=O)Cc1c(C)c2ccc(OC(=O)c3ccccc3)cc2oc1=O | 6 | 56* | -21 | 12 | -8
CC(C)CCn1c(O)c(N=NC(=O)Cn2ccc(C(F)(F)F)n2)c2ccccc21 | -3 | 4 | 36 | -6 | -13
C/C(=N\Nc1ccc(C(=O)O)cc1)c1ccc(-n2ccnc2)cc1 | -1 | 0 | -14 | 43 | 8
Cc1ccc(S(=O)(=O)c2c(N)n(CCC(C)C)c3nc4ccccc4nc23)cc1 | -2 | 22 | -13 | 9 | -3
CCc1ccc2c(c1)C1(NN=C(c3ccc(C)cc3)S1)C(=O)N2 (stereo not given) | -3 | 8 | 3 | -4 | 4
COc1cccc(Nc2nc(-c3ccc(O)cc3)cs2)c1 | 0 | 2 | -4 | -7 | 2
O=C(O)CSc1nnc(-c2ccccc2)c(-c2ccccc2)n1 | -1 | 14 | -20 | -5 | -16
NC(=O)c1ccsc1NC(=O)c1coc2ccccc2c1=O | 10* | 7 | -8 | -9 | -21
Cc1ccc2nc(-c3ccc(NC(=O)CSc4nc(N)cc(=O)[nH]4)cc3)sc2c1 | 11* | 47 | -57 | 40 | nt
SMILES | Wee1 stabilizer | Hck-Nef inh | TbHK1 inh | 14-3-3 Bad inh | Mdm2 ligase inh
CC(C)c1ccc(NS(=O)(=O)c2ccc3[nH]cc(C(=O)N4CCC(C(N)=O)CC4)c(=O)c3c2)cc1 | -1 | 0 | -7 | 96*[fluorescence artefact?] | -3
COc1cc2c(C)nc(C)c(C#N)c2cc1OC | 2 | 2 | -14 | 78* | -17
Cc1ccccc1Nc1nc(-c2sc(NC(=O)c3cccc(Cl)c3)nc2C)cs1 | 0 | 0 | -3 | 44 | -18
COc1cc(NS(=O)(=O)c2cccc3nsnc23)c(C(=O)O)cc1OC | -1 | -1 | -7 | 2 | -24
O=C(c1cccnc1)N1CCN(CCCc2ccccc2)CC1 | -2 | 2 | -2 | 72* | -12
CN1C(=O)C(O)(CC(=O)/C=C/c2ccco2)c2cc(Br)ccc21 (stereo not given) | 3 | 1 | -21 | 83* | 4
Cn1cc(-c2nnc(-c3ccccc3)o2)c2ccccc21 | 10* | 1 | -5 | 0 | -43
